One test has as its system PC-3. Nature of the test: Cytotoxicity against human PC3 cells after 72 hrs by MTT assay. Format: functional. As to conditions: PC-3, 72 h. A digest of the protocol:
(§1)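 Cells plated 24 h in 96-well plates at 10,000–40,000 cells/mL depending on line. U373 grown in MEM, other lines in RPMI, both with 5% heat-inactivated FCS. Cells exposed to compounds (or none, control) for 72 h. MTT reduction to formazan read at 570 nm against 630 nm reference. Sextuplicate per condition.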
In general terms: Formazan colour is commonly taken as a measure of viable cells.

The test system of a further test is U-373MG ATCC. Kind of test: Cytostatic activity against human U373 cells assessed as morphological changes after 72 hrs by phase contrast microscopy. The format is functional, cell-based.
In test [1] the target is T1, DNA topoisomerase 1 (Homo sapiens) (UniProt P11387).
T1 sequence (whole entry): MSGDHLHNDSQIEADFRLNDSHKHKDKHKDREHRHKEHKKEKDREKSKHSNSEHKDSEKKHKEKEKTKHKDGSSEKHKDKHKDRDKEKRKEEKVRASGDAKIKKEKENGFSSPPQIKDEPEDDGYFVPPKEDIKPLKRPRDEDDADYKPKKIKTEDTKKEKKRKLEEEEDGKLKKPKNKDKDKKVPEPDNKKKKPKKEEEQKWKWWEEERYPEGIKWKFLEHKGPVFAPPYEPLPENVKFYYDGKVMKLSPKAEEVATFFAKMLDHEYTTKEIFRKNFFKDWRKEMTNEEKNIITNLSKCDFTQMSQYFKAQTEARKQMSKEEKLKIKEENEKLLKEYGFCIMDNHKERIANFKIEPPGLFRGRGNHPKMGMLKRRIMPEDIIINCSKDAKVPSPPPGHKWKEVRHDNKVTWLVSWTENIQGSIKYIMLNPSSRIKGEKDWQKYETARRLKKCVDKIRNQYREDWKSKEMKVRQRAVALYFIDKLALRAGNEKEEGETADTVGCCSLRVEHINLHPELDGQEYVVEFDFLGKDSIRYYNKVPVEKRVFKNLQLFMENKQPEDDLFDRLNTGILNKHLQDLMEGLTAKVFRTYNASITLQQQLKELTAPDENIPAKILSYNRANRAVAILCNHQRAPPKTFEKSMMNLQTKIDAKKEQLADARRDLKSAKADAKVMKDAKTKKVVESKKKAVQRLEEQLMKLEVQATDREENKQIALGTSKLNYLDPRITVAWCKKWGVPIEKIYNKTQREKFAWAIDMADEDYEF
Nature of the test: Effect on human DNA topoisomerase 1-mediated supercoiled pGEM1 plasmid DNA cleavage complex stabilization at up to 100 uM by agarose gel electrophoresis.

A further test concerns SK-MEL. Kind of test: Cytotoxicity against human SK-MEL cells after 72 hrs by MTT assay. Format: functional. A digest of the protocol:
as §1

The next test has as its system HeLa. Nature of the test: Cytotoxicity against human HeLa cells after 72 hrs by MTT assay. The format is functional. A digest of the protocol: as §1
Test [2] concerns the target DNA topoisomerase 2-alpha (Homo sapiens) (UniProt P11388). Nature of the test: Inhibition of human DNA topoisomerase 2-mediated decatenation of catenated kinetoplast DNA at 1 uM after 1 hr by agarose gel electrophoresis. In a few lines:
(§2)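 0.2 μg catenated kinetoplast DNA incubated 1 h at 37 °C with compound in 50 mM Tris-Cl pH 8.0, 150 mM NaCl, 10 mM MgCl2, 5 mM ATP, 0.5 mM DTT, 30 μg/mL BSA. Doxorubicin 5 μM as positive control. Stopped with SDS/proteinase K, 30 min at 37 °C. Run on 1% agarose (55 V, 2 h), stained with ethidium bromide.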

A short description of test [3]: Cytotoxicity against human U373 cells after 72 hrs by MTT assay. The format is functional, U-373MG ATCC. Conditions: U373 MG. In a few lines:
as §1

In a further test the test system is A549. Kind of test: Cytotoxicity against human A549 cells after 72 hrs by MTT assay. Format: functional. As to conditions: A549, 72 h. A digest of the protocol:
as §1

The target in test [4] is DNA topoisomerase 2-alpha (Homo sapiens) (UniProt P11388). Kind of test: Inhibition of human DNA topoisomerase 2-mediated decatenation of catenated kinetoplast DNA at 5 uM after 1 hr by agarose gel electrophoresis. A digest of the protocol:
as §2

A further test relates to MCF7. Nature of the test: Cytotoxicity against human MCF7 cells after 72 hrs by MTT assay. Format: functional. Conditions: MCF7, 72 h. A digest of the protocol: as §1
The subject of a further test is LoVo. Nature of the test: Cytotoxicity against human LoVo cells after 72 hrs by MTT assay. Format: functional. A digest of the protocol:
as §1

A further test relates to Jurkat. Nature of the test: Cytotoxicity against human Jurkat cells after 72 hrs by MTT assay. Format: functional. A digest of the protocol: as §1
For test [5], the target named is T1, DNA topoisomerase 1 (Homo sapiens). Kind of test: Inhibition of human DNA topoisomerase 1-mediated relaxation of supercoiled pGEM1 plasmid DNA at 250 uM after 30 mins by agarose gel electrophoresis. A digest of the protocol:
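Enzyme source: nuclear extract of MCF-7 cells (0.1 μL). 250 ng supercoiled pGEM1 plasmid incubated 30 min at 37 °C with compound (10–250 μM) in 10 mM Tris pH 7.9, 100 mM KCl, 10 mM MgCl2, 0.5 mM DTT, 0.5 mM EDTA, 0.03 mg/mL BSA. Camptothecin 100 μM as positive control. Stopped with SDS/proteinase K, 30 min at 37 °C. Run on 1% agarose, stained with ethidium bromide.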

Active and inactive are the calls of the source. No cut-off for these calls is given here.

One may read the GI50 as the concentration that inhibits growth by half. The low end stands for more potent growth inhibition, the high end for less potent growth inhibition.

Sequence of DNA topoisomerase 2-alpha (Homo sapiens) (P11388 whole entry): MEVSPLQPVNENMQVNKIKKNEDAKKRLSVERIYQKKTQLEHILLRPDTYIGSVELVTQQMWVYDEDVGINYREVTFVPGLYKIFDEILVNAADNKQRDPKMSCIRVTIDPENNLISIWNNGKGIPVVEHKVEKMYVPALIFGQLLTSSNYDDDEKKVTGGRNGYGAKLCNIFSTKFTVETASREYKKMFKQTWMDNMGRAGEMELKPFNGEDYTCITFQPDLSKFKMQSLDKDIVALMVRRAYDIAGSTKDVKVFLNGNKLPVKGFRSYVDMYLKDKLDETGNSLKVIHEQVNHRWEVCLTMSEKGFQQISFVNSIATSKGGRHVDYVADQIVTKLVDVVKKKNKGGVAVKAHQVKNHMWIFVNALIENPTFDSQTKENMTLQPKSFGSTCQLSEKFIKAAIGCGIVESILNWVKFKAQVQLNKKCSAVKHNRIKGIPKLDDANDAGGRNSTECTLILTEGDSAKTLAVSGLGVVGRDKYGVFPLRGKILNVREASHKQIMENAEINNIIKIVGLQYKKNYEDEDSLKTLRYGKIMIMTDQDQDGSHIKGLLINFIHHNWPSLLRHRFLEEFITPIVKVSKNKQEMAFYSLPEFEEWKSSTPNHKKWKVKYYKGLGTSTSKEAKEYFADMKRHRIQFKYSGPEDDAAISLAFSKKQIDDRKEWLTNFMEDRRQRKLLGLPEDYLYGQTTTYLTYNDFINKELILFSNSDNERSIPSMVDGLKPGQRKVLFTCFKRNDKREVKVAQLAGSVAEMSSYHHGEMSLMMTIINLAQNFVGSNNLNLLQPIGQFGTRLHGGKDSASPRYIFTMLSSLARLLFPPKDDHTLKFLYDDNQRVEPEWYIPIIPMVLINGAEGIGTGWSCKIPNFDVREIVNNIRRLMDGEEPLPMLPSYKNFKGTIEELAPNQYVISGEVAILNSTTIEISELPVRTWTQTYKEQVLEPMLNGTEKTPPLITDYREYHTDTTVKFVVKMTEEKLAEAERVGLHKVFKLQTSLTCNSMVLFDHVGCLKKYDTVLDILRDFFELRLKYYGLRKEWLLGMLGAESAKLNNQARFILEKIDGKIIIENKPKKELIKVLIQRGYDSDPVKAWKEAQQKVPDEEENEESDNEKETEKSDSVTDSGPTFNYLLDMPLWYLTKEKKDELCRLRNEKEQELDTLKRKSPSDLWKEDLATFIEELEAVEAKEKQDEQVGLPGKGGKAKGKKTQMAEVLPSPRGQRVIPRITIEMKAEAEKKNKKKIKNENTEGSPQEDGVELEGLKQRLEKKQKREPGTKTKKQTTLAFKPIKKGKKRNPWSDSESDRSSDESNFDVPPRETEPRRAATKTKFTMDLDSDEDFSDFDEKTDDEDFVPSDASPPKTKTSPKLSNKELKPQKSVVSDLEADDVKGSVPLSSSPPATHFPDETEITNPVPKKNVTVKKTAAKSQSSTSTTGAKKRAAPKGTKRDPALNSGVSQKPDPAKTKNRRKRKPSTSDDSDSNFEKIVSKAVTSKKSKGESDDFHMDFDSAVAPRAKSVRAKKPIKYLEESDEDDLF

As to `Cc1ccc(-c2c3c(nc4[nH]c(=O)[nH]c(=O)c24)-c2ccccc2C3=O)cc1C`, the GI50 with PC-3 is 480 nM; in the test with SK-MEL, 450 nM; in the test with HeLa, 190 nM; in test [3] it was 500 nM; with A549, 140 nM; with MCF7, 190 nM. Further, the GI50 in the test on LoVo was 330 nM; in the test with Jurkat it was 170 nM. Besides, in the test with U-373MG ATCC, the result was Active. The result in test [1] was inactive. The inhibition entry in test [2] and in test [4] was “Active” throughout.
Take `Cc1ccc(C2C3=C(Nc4[nH]c(=O)[nH]c(=O)c42)c2ccccc2C3=O)cc1C` (stereo not given): the GI50 was found to be 4200 nM with PC-3; 960 nM with SK-MEL; 780 nM in the test on HeLa; 430 nM in [3]; 290 nM in the test with A549; 340 nM in the test on MCF7. Also, the 50% growth inhibitory concentration (GI50) with LoVo came to 490 nM; in the test on Jurkat it was 190 nM. Besides, in the test with U-373MG ATCC, the result was Active. Further, in test [1], the result was inactive.
Regarding `CSc1ccc(-c2c3c(nc4[nH]c(=O)[nH]c(=O)c24)-c2ccccc2C3=O)cc1`, the inhibition entry in test [5], in test [2] and in [4] was “Active” throughout. The GI50 was 190 nM with PC-3; 230 nM in the test with SK-MEL; 170 nM with HeLa; 100 nM in test [3]; 610 nM with A549; 450 nM in the test with MCF7. Moreover, the GI50 in the test on LoVo is 290 nM; in the test on Jurkat it was 50 nM. In addition, the result with U-373MG ATCC was Active. In addition, the result in test [1] was inactive.
Regarding `CSc1ccc(C2C3=C(Nc4[nH]c(=O)[nH]c(=O)c42)c2ccccc2C3=O)cc1` (stereo not given), the inhibition result in test [5] is “Active”. Further, the GI50 in the test on PC-3 came out at 400 nM; in the test with SK-MEL, 1800 nM; with HeLa, 370 nM; in [3] it was 100 nM; in the test on A549 it was 470 nM; in the test on MCF7, 360 nM. The GI50 with LoVo worked out at 490 nM; in the test on Jurkat, 190 nM. Further, in the test with U-373MG ATCC, the result was Active. Further, in test [1], the outcome was inactive.
For `COc1cccc2c1C(=O)c1c(O)c3c(c(O)c1C2=O)C[C@@](O)(C(=O)CO)C[C@@H]3O[C@H]1C[C@H](N)[C@H](O)[C@H](C)O1`, the inhibition entry in test [4] is “Active”.
For `COc1ccc(-c2c3c(nc4[nH]c(=O)[nH]c(=O)c24)-c2ccccc2C3=O)cc1`, the GI50 is 880 nM with PC-3; 4700 nM with SK-MEL; 5500 nM in the test on HeLa; 2400 nM in test [3]; greater than 10000 nM in the test with A549; 2400 nM in the test with MCF7. The GI50 with LoVo is 870 nM; in the test on Jurkat, 960 nM.
